Source: ChEMBL document CHEMBL1138520, “Molecular and conformational determinants of pituitary adenylate cyclase-activating polypeptide (PACAP) for activation of the PAC1 receptor” (J Med Chem, 2009)
The source made the active and inactive calls. The rule behind the calls is not given here. Where a SMILES comes first, the peptide text is derived from it. [ ]: non-standard residue; d: D form. ξ: configuration not given here. ξTiq(1-COOH) = O=C(O)C1NCCc2ccccc21; ξDisc = O=C(O)C1NCc2ccccc21

Key:
[1] = target: T1, Pituitary adenylate cyclase-activating polypeptide type I receptor (Homo sapiens, UniProt P41586); assay: Agonist activity at human recombinant PAC1 receptor expressed in CHO cells assessed as PACAP38-induced calcium mobilization at 1 uM by FLIPR assay relative to PACAP38; assay type: functional, cell-based
Target sequence in this assay (P41586 21-468 limits assumed): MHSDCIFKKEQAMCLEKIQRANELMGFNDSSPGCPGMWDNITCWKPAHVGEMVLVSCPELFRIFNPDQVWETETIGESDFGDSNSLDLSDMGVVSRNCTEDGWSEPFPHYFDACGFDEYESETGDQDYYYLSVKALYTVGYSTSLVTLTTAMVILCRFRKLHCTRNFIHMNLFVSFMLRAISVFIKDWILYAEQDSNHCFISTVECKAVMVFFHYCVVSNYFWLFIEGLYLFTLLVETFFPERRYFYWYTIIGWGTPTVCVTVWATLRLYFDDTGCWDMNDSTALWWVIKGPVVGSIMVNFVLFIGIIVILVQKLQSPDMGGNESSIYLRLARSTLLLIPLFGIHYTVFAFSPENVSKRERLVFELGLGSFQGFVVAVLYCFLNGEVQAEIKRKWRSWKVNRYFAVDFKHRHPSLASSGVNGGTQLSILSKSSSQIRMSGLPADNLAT

[2] = target: T1, Pituitary adenylate cyclase-activating polypeptide type I receptor; assay: Agonist activity at human recombinant PAC1 receptor expressed in CHO cells assessed as PACAP38-induced calcium mobilization at 1 uM by FLIPR assay; assay type: functional, cell-based
Target sequence in this assay (P41586 whole entry): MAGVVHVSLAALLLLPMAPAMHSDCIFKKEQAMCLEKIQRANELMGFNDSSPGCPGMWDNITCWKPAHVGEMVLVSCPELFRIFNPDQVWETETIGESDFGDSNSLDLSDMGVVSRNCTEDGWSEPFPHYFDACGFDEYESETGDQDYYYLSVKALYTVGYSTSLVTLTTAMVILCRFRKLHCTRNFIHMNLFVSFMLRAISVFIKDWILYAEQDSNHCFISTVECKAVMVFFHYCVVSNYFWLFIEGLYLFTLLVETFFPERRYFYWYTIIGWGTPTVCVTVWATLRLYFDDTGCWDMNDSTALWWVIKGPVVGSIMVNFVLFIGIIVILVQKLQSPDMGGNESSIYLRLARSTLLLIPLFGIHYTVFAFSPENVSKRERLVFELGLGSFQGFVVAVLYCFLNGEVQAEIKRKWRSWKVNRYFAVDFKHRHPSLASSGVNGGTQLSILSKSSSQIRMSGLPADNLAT

[3] = target: T1, Pituitary adenylate cyclase-activating polypeptide type I receptor; assay: Displacement of [125I]Ac-PACAP27 from human recombinant PAC1 receptor expressed in CHO cells by gamma- counter; assay type: cell-based
Target sequence in this assay (P41586 whole entry): as above

[4] = target: T1, Pituitary adenylate cyclase-activating polypeptide type I receptor; assay: Antagonist activity at human recombinant PAC1 receptor expressed in CHO cells assessed as reduction in PACAP38-induced calcium mobilization by FLIPR assay; assay type: functional, cell-based; conditions: read-out: pA2 (converted)
Outline: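 PAC1-CHO cells were loaded with fluo-4 and preincubated 15 min with antagonist at 0.1, 1 or 10 µM. PACAP38 concentration-response curves for calcium mobilization were then recorded. pA2 was estimated by Schild plot from concentration ratios; 4-10 independent assays in duplicate.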
Target sequence in this assay (P41586 whole entry): as above

Emax [1] | EC50 [2] | IC50 [3] | Kb [4] | SMILES
inactive | Not Active | 1.55 µM |  | CC[C@H](C)[C@H](NC(=O)CNC(=O)[C@H](CC(=O)O)NC(=O)[C@H](CO)NC(=O)[C@@H](N)Cc1cnc[nH]1)C(=O)N1CCc2ccccc2C1C(=O)N[C@H](C(=O)N[C@@H](CC(=O)O)C(=O)N[C@@H](CO)C(=O)N[C@@H](Cc1ccc(O)cc1)C(=O)N[C@@H](CO)C(=O)N[C@@H](CCCNC(=N)N)C(=O)N[C@@H](Cc1ccc(O)cc1)C(=O)N[C@@H](CCCNC(=N)N)C(=O)N[C@@H](CCCCN)C(=O)N[C@@H](CCC(N)=O)C(=O)N[C@@H](CCSC)C(=O)N[C@@H](C)C(=O)N[C@H](C(=O)N[C@@H](CCCCN)C(=O)N[C@@H](CCCCN)C(=O)N[C@@H](Cc1ccc(O)cc1)C(=O)N[C@@H](CC(C)C)C(=O)N[C@@H](C)C(=O)N[C@@H](C)C(=O)N[C@H](C(=O)N[C@@H](CC(C)C)C(=O)NCC(=O)N[C@@H](CCCCN)C(=O)N[C@@H](CCCNC(=N)N)C(=O)N[C@@H](Cc1ccc(O)cc1)C(=O)N[C@@H](CCCCN)C(=O)N[C@@H](CCC(N)=O)C(=O)N[C@@H](CCCNC(=N)N)C(=O)N[C@H](C(=O)N[C@@H](CCCCN)C(=O)N[C@@H](CC(N)=O)C(=O)N[C@@H](CCCCN)C(N)=O)C(C)C)C(C)C)C(C)C)[C@@H](C)O (stereo partly drawn) (H-HSDGI[ξTiq(1-COOH)]TDSYSRYRKQMAVKKYLAAVLGKRYKQRVKNK-NH2)
inactive | Not Active | 2.59 µM |  | CC[C@H](C)[C@H](NC(=O)CNC(=O)[C@H](CC(=O)O)NC(=O)[C@H](CO)NC(=O)[C@@H](N)Cc1cnc[nH]1)C(=O)N1CCc2ccccc2C1C(=O)N[C@H](C(=O)N[C@@H](CC(=O)O)C(=O)N[C@@H](CO)C(=O)N[C@@H](Cc1ccc(O)cc1)C(=O)N[C@@H](CO)C(=O)N[C@@H](CCCNC(=N)N)C(=O)N[C@@H](Cc1ccc(O)cc1)C(=O)N[C@@H](CCCNC(=N)N)C(=O)N[C@@H](CCCCN)C(=O)N[C@@H](CCC(N)=O)C(=O)N[C@@H](CCSC)C(=O)N[C@@H](C)C(=O)N[C@H](C(=O)N[C@@H](CCCCN)C(=O)N[C@@H](CCCCN)C(=O)N[C@@H](Cc1ccc(O)cc1)C(=O)N[C@@H](CC(C)C)C(=O)N[C@@H](C)C(=O)N[C@@H](C)C(=O)N[C@H](C(=O)N[C@@H](CC(C)C)C(N)=O)C(C)C)C(C)C)[C@@H](C)O (stereo partly drawn)
inactive | Not Active | 0.0763 µM | 0.0355 µM | CC[C@H](C)[C@H](NC(=O)CNC(=O)[C@H](CC(=O)O)NC(=O)[C@H]1CCCN1C(=O)[C@@H](N)Cc1cnc[nH]1)C(=O)N[C@@H](Cc1ccccc1)C(=O)N[C@H](C(=O)N[C@@H](CC(=O)O)C(=O)N[C@@H](CO)C(=O)N[C@@H](Cc1ccc(O)cc1)C(=O)N[C@@H](CO)C(=O)N[C@@H](CCCNC(=N)N)C(=O)N[C@@H](Cc1ccc(O)cc1)C(=O)N[C@@H](CCCNC(=N)N)C(=O)N[C@@H](CCCCN)C(=O)N[C@@H](CCC(N)=O)C(=O)N[C@@H](CCSC)C(=O)N[C@@H](C)C(=O)N[C@H](C(=O)N[C@@H](CCCCN)C(=O)N[C@@H](CCCCN)C(=O)N[C@@H](Cc1ccc(O)cc1)C(=O)N[C@@H](CC(C)C)C(=O)N[C@@H](C)C(=O)N[C@@H](C)C(=O)N[C@H](C(=O)N[C@@H](CC(C)C)C(=O)NCC(=O)N[C@@H](CCCCN)C(=O)N[C@@H](CCCNC(=N)N)C(=O)N[C@@H](Cc1ccc(O)cc1)C(=O)N[C@@H](CCCCN)C(=O)N[C@@H](CCC(N)=O)C(=O)N[C@@H](CCCNC(=N)N)C(=O)N[C@H](C(=O)N[C@@H](CCCCN)C(=O)N[C@@H](CC(N)=O)C(=O)N[C@@H](CCCCN)C(N)=O)C(C)C)C(C)C)C(C)C)[C@@H](C)O
inactive | Not Active | 3.15 µM |  | CC[C@H](C)[C@H](NC(=O)CNC(=O)[C@H](CC(=O)O)NC(=O)[C@H](CO)NC(=O)[C@@H](N)Cc1cnc[nH]1)C(=O)N(C)[C@@H](Cc1ccccc1)C(=O)N[C@H](C(=O)N[C@@H](CC(=O)O)C(=O)N[C@@H](CO)C(=O)N[C@@H](Cc1ccc(O)cc1)C(=O)N[C@@H](CO)C(=O)N[C@@H](CCCNC(=N)N)C(=O)N[C@@H](Cc1ccc(O)cc1)C(=O)N[C@@H](CCCNC(=N)N)C(=O)N[C@@H](CCCCN)C(=O)N[C@@H](CCC(N)=O)C(=O)N[C@@H](CCSC)C(=O)N[C@@H](C)C(=O)N[C@H](C(=O)N[C@@H](CCCCN)C(=O)N[C@@H](CCCCN)C(=O)N[C@@H](Cc1ccc(O)cc1)C(=O)N[C@@H](CC(C)C)C(=O)N[C@@H](C)C(=O)N[C@@H](C)C(=O)N[C@H](C(=O)N[C@@H](CC(C)C)C(N)=O)C(C)C)C(C)C)[C@@H](C)O
inactive | Not Active | 1.75 µM |  | CC[C@H](C)[C@H](NC(=O)CNC(=O)[C@H](CC(=O)O)NC(=O)[C@H](CO)NC(=O)[C@@H](N)Cc1cnc[nH]1)C(=O)N1Cc2ccccc2C1C(=O)N[C@H](C(=O)N[C@@H](CC(=O)O)C(=O)N[C@@H](CO)C(=O)N[C@@H](Cc1ccc(O)cc1)C(=O)N[C@@H](CO)C(=O)N[C@@H](CCCNC(=N)N)C(=O)N[C@@H](Cc1ccc(O)cc1)C(=O)N[C@@H](CCCNC(=N)N)C(=O)N[C@@H](CCCCN)C(=O)N[C@@H](CCC(N)=O)C(=O)N[C@@H](CCSC)C(=O)N[C@@H](C)C(=O)N[C@H](C(=O)N[C@@H](CCCCN)C(=O)N[C@@H](CCCCN)C(=O)N[C@@H](Cc1ccc(O)cc1)C(=O)N[C@@H](CC(C)C)C(=O)N[C@@H](C)C(=O)N[C@@H](C)C(=O)N[C@H](C(=O)N[C@@H](CC(C)C)C(=O)NCC(=O)N[C@@H](CCCCN)C(=O)N[C@@H](CCCNC(=N)N)C(=O)N[C@@H](Cc1ccc(O)cc1)C(=O)N[C@@H](CCCCN)C(=O)N[C@@H](CCC(N)=O)C(=O)N[C@@H](CCCNC(=N)N)C(=O)N[C@H](C(=O)N[C@@H](CCCCN)C(=O)N[C@@H](CC(N)=O)C(=O)N[C@@H](CCCCN)C(N)=O)C(C)C)C(C)C)C(C)C)[C@@H](C)O (stereo partly drawn) (H-HSDGI[ξDisc]TDSYSRYRKQMAVKKYLAAVLGKRYKQRVKNK-NH2)
inactive | Not Active | 0.097 µM | 0.00407 µM | CC[C@H](C)[C@H](NC(=O)CN(C)C(=O)[C@H](CC(=O)O)NC(=O)[C@H](CO)NC(=O)[C@@H](N)Cc1cnc[nH]1)C(=O)N[C@@H](Cc1ccccc1)C(=O)N[C@H](C(=O)N[C@@H](CC(=O)O)C(=O)N[C@@H](CO)C(=O)N[C@@H](Cc1ccc(O)cc1)C(=O)N[C@@H](CO)C(=O)N[C@@H](CCCNC(=N)N)C(=O)N[C@@H](Cc1ccc(O)cc1)C(=O)N[C@@H](CCCNC(=N)N)C(=O)N[C@@H](CCCCN)C(=O)N[C@@H](CCC(N)=O)C(=O)N[C@@H](CCSC)C(=O)N[C@@H](C)C(=O)N[C@H](C(=O)N[C@@H](CCCCN)C(=O)N[C@@H](CCCCN)C(=O)N[C@@H](Cc1ccc(O)cc1)C(=O)N[C@@H](CC(C)C)C(=O)N[C@@H](C)C(=O)N[C@@H](C)C(=O)N[C@H](C(=O)N[C@@H](CC(C)C)C(=O)NCC(=O)N[C@@H](CCCCN)C(=O)N[C@@H](CCCNC(=N)N)C(=O)N[C@@H](Cc1ccc(O)cc1)C(=O)N[C@@H](CCCCN)C(=O)N[C@@H](CCC(N)=O)C(=O)N[C@@H](CCCNC(=N)N)C(=O)N[C@H](C(=O)N[C@@H](CCCCN)C(=O)N[C@@H](CC(N)=O)C(=O)N[C@@H](CCCCN)C(N)=O)C(C)C)C(C)C)C(C)C)[C@@H](C)O
inactive | Not Active | 0.0567 µM | 0.011 µM | CSCC[C@H](NC(=O)[C@H](CCC(N)=O)NC(=O)[C@H](CCCCN)NC(=O)[C@H](CCCNC(=N)N)NC(=O)[C@H](Cc1ccc(O)cc1)NC(=O)[C@H](CCCNC(=N)N)NC(=O)[C@H](CO)NC(=O)[C@H](Cc1ccc(O)cc1)NC(=O)[C@H](CO)NC(=O)[C@H](CC(=O)O)NC(=O)[C@@H](NC(=O)[C@@H](N)Cc1ccccc1)[C@@H](C)O)C(=O)N[C@@H](C)C(=O)N[C@H](C(=O)N[C@@H](CCCCN)C(=O)N[C@@H](CCCCN)C(=O)N[C@@H](Cc1ccc(O)cc1)C(=O)N[C@@H](CC(C)C)C(=O)N[C@@H](C)C(=O)N[C@@H](C)C(=O)N[C@H](C(=O)N[C@@H](CC(C)C)C(=O)NCC(=O)N[C@@H](CCCCN)C(=O)N[C@@H](CCCNC(=N)N)C(=O)N[C@@H](Cc1ccc(O)cc1)C(=O)N[C@@H](CCCCN)C(=O)N[C@@H](CCC(N)=O)C(=O)N[C@@H](CCCNC(=N)N)C(=O)N[C@H](C(=O)N[C@@H](CCCCN)C(=O)N[C@@H](CC(N)=O)C(=O)N[C@@H](CCCCN)C(N)=O)C(C)C)C(C)C)C(C)C
inactive | Not Active | 0.158 µM | 0.0525 µM | CC[C@H](C)[C@@H](C(=O)N[C@@H](Cc1ccccc1)C(=O)N[C@H](C(=O)N[C@@H](CC(=O)O)C(=O)N[C@@H](CO)C(=O)N[C@@H](Cc1ccc(O)cc1)C(=O)N[C@@H](CO)C(=O)N[C@@H](CCCNC(=N)N)C(=O)N[C@@H](Cc1ccc(O)cc1)C(=O)N[C@@H](CCCNC(=N)N)C(=O)N[C@@H](CCCCN)C(=O)N[C@@H](CCC(N)=O)C(=O)N[C@@H](CCSC)C(=O)N[C@@H](C)C(=O)N[C@H](C(=O)N[C@@H](CCCCN)C(=O)N[C@@H](CCCCN)C(=O)N[C@@H](Cc1ccc(O)cc1)C(=O)N[C@@H](CC(C)C)C(=O)N[C@@H](C)C(=O)N[C@@H](C)C(=O)N[C@H](C(=O)N[C@@H](CC(C)C)C(=O)NCC(=O)N[C@@H](CCCCN)C(=O)N[C@@H](CCCNC(=N)N)C(=O)N[C@@H](Cc1ccc(O)cc1)C(=O)N[C@@H](CCCCN)C(=O)N[C@@H](CCC(N)=O)C(=O)N[C@@H](CCCNC(=N)N)C(=O)N[C@H](C(=O)N[C@@H](CCCCN)C(=O)N[C@@H](CC(N)=O)C(=O)N[C@@H](CCCCN)C(N)=O)C(C)C)C(C)C)C(C)C)[C@@H](C)O)N(C)C(=O)CNC(=O)[C@H](CC(=O)O)NC(=O)[C@H](CO)NC(=O)[C@@H](N)Cc1cnc[nH]1
